The values below come from PubChem BioAssay.

Assay [1] in a line: reduced viability of SK-BR-3 breast cancer cells – cell-based, 24 h, human, pilot screen (AID 572).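 Note: compound exposure lasted between 18 and 24 h rather than exactly 24 h; 100% = carrier-treated control wells.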 As to conditions: SK-BR-3 viability, CellTiter-Glo luminescence, at 10 µM, stronger effect = lower value. A general note: ATP-based viability assays read luminescence as a measure of living cells.
Assay [2] in a line: HUVEC growth inhibition – cell-based, human, primary screen (AID 575;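 active = viability at or below 30% in both replicate assays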;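 note: 100% = median of untreated cell wells with 0.1% DMSO on each plate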). As to conditions: HUVEC proliferation, CellTiter-Glo luminescence, 72 h; at 10 µM; stronger effect = lower value. In a few lines:
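Test system: primary human umbilical vein endothelial cells. Quantity: 1250 cells/well. Compound: single 10 µM dose, 0.1% DMSO, from 5x medium stock. Timing: 72 h treatment at 37 °C. Detection: ATP-based CellTiter-Glo luminescent read. Benchmarks: vehicle and MePR control wells. Format: 384-well plates coated with collagen.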

A short description of assay [3]: H69AR cell proliferation blockers – human, duplicate replicates, primary screen (AID 580;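 active = viability at or under a set limit in both replicates, limit being median viability minus 3 SD, cut at about 48% in these data, passing the limit was not always enough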;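 note: 100% = mean luminescence of untreated wells and 0% = no signal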). Conditions: H69AR lung tumor cells viability, ATP luminescence, 72 h; at 10 µM; stronger effect = lower value.
Assay [4] in a line: MRP1 drug-resistance reversers in H69AR cells – cell-based, doxorubicin co-treatment, pilot screen (AID 601;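 active = viability loss from added drug above about 55%, and viability with drug at most 40%, in both replicates, limit read from the data, passing the limit was not always enough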). Conditions: CellTiter-Glo, 72 h, at 10 µM; for differential viability (reversal): stronger effect = higher value.
A short description of assay [5]: yeast transport mutant growth inhibition pilot in 384-well plates, post-Golgi transport modulator project (AID 636; in the data active = inhibition above about 31%). As to conditions: absorbance 615 nm, about 18 h, stronger effect = higher value.
Assay [6] in a line: growth suppression of yeast trafficking mutant, preliminary HTS, modulators of trafficking downstream of Golgi apparatus project, 1536-format plate, OD 615 nm (AID 637; in the data active = inhibition above about 30%). As to conditions: yeast transport mutant growth, absorbance 615 nm, 18 h; stronger effect = higher value.
[7] abbreviates: H69AR cells + 2 uM doxorubicin, measured here: viability with 2 uM doxorubicin, stronger effect = lower value.
Where [8] appears, read: H69AR cells, compound alone cytotoxicity.

Structures are written as SMILES. Active and inactive are the calls of the source.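 Rule for the calls, unless noted: active = viability at or below 10% of carrier control in both of two separate runs; inconclusive = viability at or below 10% in only one of the two runs; inactive = the rest.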

As usually defined, the viability is a read-out of living cells in per cent, often relative to untreated cells. Broadly, the inhibition is the relative decrease from the control value, in per cent. Consider `Cc1cc(Br)c(S(=O)(=O)n2nnc3ccccc32)cc1C`, for which the viability in assay [1] was 107% (inactive); in assay [2] it was 101% (inactive); in assay [3] it was 81.8% (inactive); in assay [4] (setting [7]), 85.8%; in assay [4] (setting [8]), 81.8%. The differential viability (reversal) in assay [4] (H69AR cells + 2 uM doxorubicin) was -4.02% (inactive). Also, the inhibition in assay [5] was -8.22% (inactive); in assay [6] it was 5.09% (inactive).

As to `Cc1ccc(S(=O)(=O)N2CCN(C(=O)N3CCOCC3)C2c2ccc(N(C)C)cc2)cc1` (centres undefined), the viability is 106% (inactive) in assay [1]; 96.3% (inactive) in assay [2]; 110% (inactive) in assay [3]; 105% in assay [4] (setting [7]); 110% in assay [4] (setting [8]). Moreover, in assay [4] (H69AR cells + 2 uM doxorubicin), the differential viability (reversal) was 5.79% (inactive). In addition, the inhibition in assay [5] was -6.03% (inactive); in assay [6], 9.64% (inactive).

Turning to `CCOCCCn1c(=NC(C)=O)c(C(=O)OCC)cc2c(=O)n3ccccc3nc21`, the viability in assay [1] was 82% (inactive); in assay [2] it was 108% (inactive); in assay [3], 90.5% (inactive); in assay [4] (setting [7]) it was 47.4%; in assay [4] (setting [8]) it was 90.5%. For the same compound, the differential viability (reversal) in assay [4] (H69AR cells + 2 uM doxorubicin) was 43.1% (inactive). Moreover, the inhibition in assay [5] is -0.68% (inactive); in assay [6], 2% (inactive).

Regarding `O=C(NC1=NCCS1)c1ccc2c(c1)C(=O)N(Cc1ccco1)C2=O`, the viability is 85% (inactive) in assay [1]; 94% (inactive) in assay [2]; 93.6% (inactive) in assay [3]; 91.8% in assay [4] (setting [7]); 93.6% in assay [4] (setting [8]). Moreover, the differential viability (reversal) in assay [4] (H69AR cells + 2 uM doxorubicin) was 1.83% (inactive). The inhibition in assay [5] was -7.26% (inactive); in assay [6] it was 4.73% (inactive).

As to `CCOc1ccc(-c2nc(C#N)c(NCc3ccc4c(c3)OCO4)o2)cc1`, the viability is 68% (inactive) in assay [1]; 58.8% (inactive) in assay [2]; 70.4% (inactive) in assay [3]; 69.6% in assay [4] (setting [7]); 70.4% in assay [4] (setting [8]). In addition, in assay [4] (H69AR cells + 2 uM doxorubicin), the differential viability (reversal) is 0.795% (inactive). The inhibition in assay [5] was 1.03% (inactive); in assay [6] it was -0.5% (inactive).

Regarding `O=C(CNCC1CCCO1)Nc1ccccc1-n1cccc1` (centres undefined), the viability in assay [1] is 80% (inactive); in assay [2], 106% (inactive); in assay [3], 95.7% (inactive); in assay [4] (setting [7]) it was 90.6%; in assay [4] (setting [8]) it was 95.7%. For the same compound, the differential viability (reversal) in assay [4] (H69AR cells + 2 uM doxorubicin) is 5.03% (inactive). The inhibition is -8.38% (inactive) in assay [5] and -2.36% (inactive) in assay [6].

Regarding `CCN(CC)S(=O)(=O)c1ccc(NC(=O)Cn2cnc3ccccc3c2=O)cc1`, the viability in assay [1] was 87% (inactive); in assay [2], 85.9% (inactive); in assay [3], 93.8% (inactive); in assay [4] (setting [7]), 85.8%; in assay [4] (setting [8]), 93.8%. Moreover, the differential viability (reversal) in assay [4] (H69AR cells + 2 uM doxorubicin) was 8.02% (inactive). Also, the inhibition in assay [5] is 0.96% (inactive); in assay [6], -1.29% (inactive).

Take `CC(=O)Nc1ccc(S(=O)(=O)N(C2=NCC(C)S2)c2ccccc2)cc1` (centres undefined): the viability in assay [1] was 85% (inactive); in assay [2], 80.3% (inactive); in assay [3] it was 91.7% (inactive); in assay [4] (setting [7]) it was 89.8%; in assay [4] (setting [8]), 91.7%. The differential viability (reversal) in assay [4] (H69AR cells + 2 uM doxorubicin) was 1.89% (inactive). In addition, the inhibition is -2.47% (inactive) in assay [5] and -4.35% (inactive) in assay [6].

Turning to `COc1cc(C2Oc3cc(C4Oc5cc(O)cc(O)c5C(=O)C4O)ccc3OC2CO)ccc1O` (centres undefined), the viability in assay [1] was 106% (inactive); in assay [2], 85.7% (inactive); in assay [3], 97.4% (inactive); in assay [4] (setting [7]) it was 93.2%; in assay [4] (setting [8]), 97.4%. Further, the differential viability (reversal) in assay [4] (H69AR cells + 2 uM doxorubicin) was 4.15% (inactive). Further, the inhibition in assay [5] is 1.3% (inactive); in assay [6], -3.5% (inactive).

As to `O=C(NC1CCCC1)C(NS(=O)(=O)c1cccc2nsnc12)c1ccccc1` (centres undefined), the viability is 116% (inactive) in assay [1]; 103% (inactive) in assay [2]; 79% (inactive) in assay [3]; 81.5% in assay [4] (setting [7]); 79% in assay [4] (setting [8]). Moreover, the differential viability (reversal) in assay [4] (H69AR cells + 2 uM doxorubicin) was -2.47% (inactive). The inhibition in assay [5] was -8.08% (inactive); in assay [6] it was 8.18% (inactive).

For `CC(=O)c1cccc(NC(=O)NCc2ccco2)c1`, the viability was 93% (inactive) in assay [1]; 93.9% (inactive) in assay [2]; 85.7% (inactive) in assay [3]; 86.2% in assay [4] (setting [7]); 85.7% in assay [4] (setting [8]). Besides, the differential viability (reversal) in assay [4] (H69AR cells + 2 uM doxorubicin) is -0.48% (inactive). In addition, the values for the inhibition in assay [5] and in assay [6] were -4.79% (inactive) and 2.36% (inactive), respectively.

As to `O=C(Nc1ccc(N2CCCC2)cc1)c1cccc(F)c1`, the viability in assay [1] was 134% (inactive); in assay [2] it was 51.7% (inactive); in assay [3] it was 25.8% (active); in assay [4] (setting [7]), 50.3%; in assay [4] (setting [8]) it was 25.8%. Besides, the differential viability (reversal) in assay [4] (H69AR cells + 2 uM doxorubicin) was -24.6% (inactive). In addition, the inhibition in assay [5] is -0.78% (inactive); in assay [6] it was -0.82% (inactive).

Take `C=CCNc1nc2c(c(=O)n(C)c(=O)n2C)n1CCCCCC`: the viability is 92% (inactive) in assay [1]; 60.4% (inactive) in assay [2]; 82.6% (inactive) in assay [3]; 82.4% in assay [4] (setting [7]); 82.6% in assay [4] (setting [8]). In addition, in assay [4] (H69AR cells + 2 uM doxorubicin), the differential viability (reversal) is 0.165% (inactive). In addition, the inhibition was -5.73% (inactive) in assay [5] and 5.27% (inactive) in assay [6].

Take `COc1ccc(OC)c(NC(=O)C23CCC(C)(C(=O)C2)C3(C)C)c1` (centres undefined): the viability in assay [1] is 72% (inactive); in assay [2] it was 101% (inactive); in assay [3] it was 102% (inactive); in assay [4] (setting [7]), 103%; in assay [4] (setting [8]) it was 102%. Also, the differential viability (reversal) in assay [4] (H69AR cells + 2 uM doxorubicin) was -0.69% (inactive). Also, the inhibition was -6.3% (inactive) in assay [5] and -2.73% (inactive) in assay [6].

In the case of `CCN(CC)c1ccc(C(=O)n2cnc3ccccc32)cc1`, the viability was 111% (inactive) in assay [1]; 61.5% (inactive) in assay [2]; 15.1% (active) in assay [3]; 68.8% in assay [4] (setting [7]); 15.1% in assay [4] (setting [8]). Also, the differential viability (reversal) in assay [4] (H69AR cells + 2 uM doxorubicin) is -53.7% (inactive). The figures for the inhibition in assay [5] and in assay [6] were -3.33% (inactive) and -2% (inactive), respectively.

On to `CCCCOc1ccc(C2C3CN(C(=O)OCC)CC=C3C(C#N)=C(N)C2(C#N)C#N)cc1OC` (centres undefined), for which the viability was 62% (inactive) in assay [1]; 51.2% (inactive) in assay [2]; 60.5% (inactive) in assay [3]; 55.4% in assay [4] (setting [7]); 60.5% in assay [4] (setting [8]). Moreover, the differential viability (reversal) in assay [4] (H69AR cells + 2 uM doxorubicin) was 5.07% (inactive). Moreover, the inhibition in assay [5] is -5.27% (inactive); in assay [6], 2.13% (inactive).

Regarding `Cc1cc(/C=N\O)c(C)n1-c1ccncc1`, the viability in assay [1] is 120% (inactive); in assay [2] it was 83.8% (inactive); in assay [3] it was 91.4% (inactive); in assay [4] (setting [7]), 96.4%; in assay [4] (setting [8]), 91.4%. Besides, the differential viability (reversal) in assay [4] (H69AR cells + 2 uM doxorubicin) is -5.03% (inactive). Besides, the values for the inhibition in assay [5] and in assay [6] were -7.26% (inactive) and -0.32% (inactive), respectively.

For `CCOC(=O)C1=C[C@]2(CC)CCCN3CCc4c(n1c1ccccc41)[C@@H]32`, the viability in assay [1] was 70% (inactive); in assay [2], 49.9% (inactive); in assay [3], 80.1% (inactive); in assay [4] (setting [7]), 63.7%; in assay [4] (setting [8]) it was 80.1%. Besides, the differential viability (reversal) in assay [4] (H69AR cells + 2 uM doxorubicin) was 16.4% (inactive). Moreover, the inhibition in assay [5] is -0.26% (inactive); in assay [6], -1.67% (inactive).
